Laboratory results reported in ChEMBL document CHEMBL2163205 (J Med Chem, 2012).
≈ marks a conversion by molar mass, not a printed value.

How the values were obtained:
[1] = Intrinsic clearance in human liver microsomes assessed as metabolic turnover
[2] = Intrinsic clearance in rat liver microsomes assessed as metabolic turnover
[3] = target: Procathepsin L (Homo sapiens, UniProt P07711); test: Inhibition of human recombinant CatL assessed as suppression of enzyme-mediated Z-Phe-Arg-AMC cleavage by QFRET assay
Method in brief: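 Recombinant human Cat L at 0.1 nM final was preincubated with compound for 30 min, then Z-Phe-Arg-AMC (10 μM final) was added. QFRET cleavage was run 1 h at room temperature and stopped with acetic acid. Fluorescence read at ex 360/em 425 nm; IC50 by variable-slope nonlinear regression.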

[4] = target: T1, Cathepsin K (Homo sapiens, UniProt P43235); test: Inhibition of human recombinant CatK assessed as suppression of enzyme-mediated Z-Phe-Arg-AMC cleavage incubated for 1 hrs by QFRET assay
T1 sequence (P43235 whole entry): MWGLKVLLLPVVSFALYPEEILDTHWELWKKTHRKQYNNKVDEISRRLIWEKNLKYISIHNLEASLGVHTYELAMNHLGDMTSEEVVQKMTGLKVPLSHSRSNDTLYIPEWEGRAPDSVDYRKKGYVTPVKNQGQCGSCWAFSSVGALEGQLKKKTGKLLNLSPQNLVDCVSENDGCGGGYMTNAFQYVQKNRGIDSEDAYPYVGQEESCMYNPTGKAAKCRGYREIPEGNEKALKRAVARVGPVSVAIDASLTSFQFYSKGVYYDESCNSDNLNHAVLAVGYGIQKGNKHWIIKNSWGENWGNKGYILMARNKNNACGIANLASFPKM

[5] = Aqueous solubility of the compound at pH 7.4; conditions: buffer
[6] = target: Cathepsin S (Homo sapiens, UniProt P25774); test: Inhibition of human recombinant CatS assessed as suppression of enzyme-mediated Z-Val-Val-Arg-AMC cleavage by QFRET assay
Method in brief: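 Recombinant human Cat S at 0.5 nM final was preincubated with compound for 30 min at room temperature. Z-Val-Val-Arg-AMC (100 μM final) was added in potassium phosphate buffer, pH 6.4, incubated 1 h, then stopped with acetic acid. AMC fluorescence read at ex 360/em 425 nm; IC50 by nonlinear regression.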

[7] = target: Cathepsin B (Homo sapiens, UniProt P07858); test: Inhibition of human recombinant CatB assessed as suppression of enzyme-mediated Z-Arg-Arg-AMC cleavage by QFRET assay
Method in brief: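 Recombinant human Cat B at 0.5 nM final was preincubated with compound for 30 min at room temperature. Z-Arg-Arg-AMC (100 μM final) was added in potassium phosphate buffer, pH 6.4, incubated 1 h, then stopped with acetic acid. Fluorescence read at ex 360/em 425 nm with background correction; IC50 by nonlinear regression.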

[8] = Lipophilicity, log D of the compound at pH 7.4; conditions: buffer

Chain of Cathepsin S (P25774 whole entry): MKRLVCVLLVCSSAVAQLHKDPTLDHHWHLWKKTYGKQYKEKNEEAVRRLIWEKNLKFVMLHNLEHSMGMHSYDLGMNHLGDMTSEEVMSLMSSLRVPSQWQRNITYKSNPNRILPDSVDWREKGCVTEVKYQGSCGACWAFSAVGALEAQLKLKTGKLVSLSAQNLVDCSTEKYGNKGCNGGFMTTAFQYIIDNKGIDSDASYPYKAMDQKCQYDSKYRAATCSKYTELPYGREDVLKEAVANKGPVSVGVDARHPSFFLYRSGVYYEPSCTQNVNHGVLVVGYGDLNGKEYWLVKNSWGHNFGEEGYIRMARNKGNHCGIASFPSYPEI
Chain of Procathepsin L (P07711 whole entry): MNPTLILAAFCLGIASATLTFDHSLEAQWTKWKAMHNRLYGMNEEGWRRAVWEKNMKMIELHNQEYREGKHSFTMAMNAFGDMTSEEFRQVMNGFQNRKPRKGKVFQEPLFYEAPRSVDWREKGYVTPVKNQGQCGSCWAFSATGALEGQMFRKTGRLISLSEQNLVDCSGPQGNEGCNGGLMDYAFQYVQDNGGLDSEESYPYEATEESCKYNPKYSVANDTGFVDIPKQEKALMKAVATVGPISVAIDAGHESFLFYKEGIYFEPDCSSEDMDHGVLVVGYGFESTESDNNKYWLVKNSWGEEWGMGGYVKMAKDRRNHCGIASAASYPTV

Row | Compound | microsomal CLint [1] [µL/min/mg] | microsomal CLint [2] [µL/min/mg] | IC50 [3] | IC50 [4] [nM] | solubility [5] [µM] | IC50 [6] [µM] | IC50 [7] [nM] | logD [8] | IC50 ([3]; read-out: IC50) [µM]
1 | Cn1c2c(c3c(F)c(F)ccc31)CN(C(=O)[C@@H]1CCCC[C@H]1C(=O)NC1(C#N)CC1)CC2 | 170 | > 350 | Not Active | 3 | 300 (≈ 132 µg/mL) | > 4 | > 2900 | 2.8 | 
2 | CS(=O)(=O)c1ccc2c3c([nH]c2c1)CCN(C(=O)[C@@H]1CCCC[C@H]1C(=O)NC1(C#N)CC1)C3 | < 2 | 7.2 | Not Active | 34 | 902 (≈ 423 µg/mL) | > 4 | > 2900 | 1.5 | 
3 | N#CC1(NC(=O)[C@@H]2CCCC[C@H]2C(=O)N2CCc3[nH]c4c(Br)cccc4c3C2)CC1 | 43 | 164 | Not Active | 4 |  |  | > 2900 |  | 
4 | COc1ccccc1C(C#N)NC(=O)[C@@H]1CCCC[C@H]1C(=O)N1CCN(Cc2ccc(F)cc2)CC1 (some centres undefined) |  |  |  | 1 |  | 0.076 |  |  | 
5 | CSc1cccc2c3c([nH]c12)CCN(C(=O)[C@@H]1CCCC[C@H]1C(=O)NC1(C#N)CC1)C3 | 79 | 303 | Not Active | 4 |  | > 4 | > 2900 |  | 
6 | N#CC1(NC(=O)[C@@H]2CCCC[C@H]2C(=O)N2CCc3[nH]c4cc(F)ccc4c3C2)CC1 | 36 | 89 | Not Active | 4 | 540 (≈ 221 µg/mL) | > 4 | > 2900 | 3 | 
7 | N#CC1(NC(=O)[C@@H]2CCCC[C@H]2C(=O)N2CCc3[nH]c4c(F)cccc4c3C2)CC1 | 55 | 311 | Not Active | < 1 | 470 (≈ 192 µg/mL) | > 4 | > 2900 | 3 | 
8 | N#CCNC(=O)[C@@H]1CCCC[C@H]1C(=O)N1CCc2[nH]c3ccc(F)cc3c2C1 | 18 | > 250 |  | < 1 |  |  | 1420 |  | > 40
9 | N#CC(NC(=O)[C@@H]1CCCC[C@H]1C(=O)N1CCN(c2ccc(F)cc2)CC1)c1ccccc1 (some centres undefined) |  |  |  | 3 |  | 0.258 |  |  | 
10 | C[C@@H](C#N)NC(=O)[C@@H]1CCCC[C@H]1C(=O)N1CCc2[nH]c3ccc(F)cc3c2C1 |  |  |  | 17.3 |  | > 70 | 73500 | 3.5 | > 40
11 | Cc1cccc2c3c([nH]c12)CCN(C(=O)[C@@H]1CCCC[C@H]1C(=O)NC1(C#N)CC1)C3 | 25 | 179 | Not Active | 3 | 510 (≈ 206 µg/mL) | > 4 | > 2900 | 3 | 
12 | N#CC1(NC(=O)[C@@H]2CCCC[C@H]2C(=O)N2CCc3[nH]c4ccc(C(F)(F)F)cc4c3C2)CC1 | 33 | 82 | Not Active |  | 74 (≈ 33.9 µg/mL) | > 4 | > 2900 | 4.2 | 
13 | CCOc1cccc2c3c([nH]c12)CCN(C(=O)[C@@H]1CCCC[C@H]1C(=O)NC1(C#N)CC1)C3 | 13 | 62 | Not Active | < 1 | 300 (≈ 130 µg/mL) | > 4 | > 2900 | 3.1 | 
14 | CS(=O)(=O)c1cccc2c3c([nH]c12)CCN(C(=O)[C@@H]1CCCC[C@H]1C(=O)NC1(C#N)CC1)C3 | 4 | 23 | Not Active | 17 | 1600 (≈ 750 µg/mL) | > 4 | > 2900 | 1.7 | 
15 | CC(C)c1ccc2[nH]c3c(c2c1)CN(C(=O)[C@@H]1CCCC[C@H]1C(=O)NC1(C#N)CC1)CC3 |  |  | Not Active | 50 | 84 (≈ 36.3 µg/mL) | > 4 | > 2900 | 4.1 | 
16 | CC(C)(C)[C@@H](C#N)NC(=O)[C@@H]1CCCC[C@H]1C(=O)N1CCc2[nH]c3ccc(F)cc3c2C1 | 99 | 195 |  | 785 | 74 (≈ 32.5 µg/mL) | > 100 | 31200 | > 4.1 | > 100
17 | N#Cc1cccc2c3c([nH]c12)CCN(C(=O)[C@@H]1CCCC[C@H]1C(=O)NC1(C#N)CC1)C3 | 34 | 80 | Not Active | 2 | 400 (≈ 166 µg/mL) | > 4 | > 2900 | 2.5 | 
18 | N#CC1(NC(=O)[C@@H]2CCCC[C@H]2C(=O)N2CCc3[nH]c4c(Cl)cccc4c3C2)CC1 | 46 | 226 | Not Active | 2 |  |  | > 2900 |  | 
19 | N#CCNC(=O)[C@@H]1CCCC[C@H]1C(=O)N1CCN(c2ccccc2)CC1 | 7.7 | 115 |  | 7 | 640 (≈ 227 µg/mL) | 1.03 | 455 | 1.8 | > 100
20 | N#CC1(NC(=O)[C@@H]2CCCC[C@H]2C(=O)N2CCc3[nH]c4c(C(F)(F)F)cccc4c3C2)CC1 | 26 | 116 | Not Active | 5 | 150 (≈ 68.8 µg/mL) | > 4 | > 2900 | 3.8 | 
21 | CC(C)(F)C[C@H](N[C@@H](c1ccc(-c2ccc(S(C)(=O)=O)cc2)cc1)C(F)(F)F)C(=O)NC1(C#N)CC1 [ODANACATIB] |  |  |  | < 1 |  | 0.183 |  |  | 
22 | N#CC1(NC(=O)[C@@H]2CCCC[C@H]2C(=O)N2CCc3[nH]c4ccc(Cl)cc4c3C2)CC1 | 87 | > 350 | Not Active |  | 130 (≈ 55.2 µg/mL) | > 4 | > 2900 | 3.7 | 
23 | N#CCNC(=O)[C@@H]1CCCC[C@H]1C(=O)N1CC=CCC1 | 4.5 | 41 |  | 18 |  |  |  |  | > 100
24 | N#CCNC(=O)[C@@H]1CCCC[C@H]1C(=O)N1CCc2ccccc2C1 | 23 | 145 |  | 2 |  |  | 712 |  | 3.11
